Active and inactive are the calls of the source. The rule behind the calls is not given here.
What was measured:
[1] = Toxicity in po dosed albino Sprague-Dawley rat assessed as behavioral toxicity after 0.25 to 4 hrs; assay type: organism-based; conditions: in vivo
Method in brief: (§1)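 Male albino Sprague-Dawley rats dosed ip or orally, scored for behavioral toxicity (neurological impairment). TD50 is in mg/kg, taken at the time of peak effect.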

Rattus norvegicus [2] = assay: Anticonvulsant activity against po dosed albino Sprague-Dawley rat after 0.25 to 4 hrs by maximal electroshock seizure test; assay type: functional
Method in brief: (§2)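 Male albino Sprague-Dawley rats dosed ip or orally under the NIH Anticonvulsant Screening Program, tested by maximal electroshock seizure.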

[3] = Toxicity in ip dosed albino Sprague-Dawley rat assessed as behavioral toxicity after 0.25 to 4 hrs; assay type: organism-based; conditions: in vivo; method in brief: as §1
Rattus norvegicus [4] = assay: Anticonvulsant activity against ip dosed albino Sprague-Dawley rat after 0.25 to 4 hrs by maximal electroshock seizure test; assay type: functional; method in brief: as §2
[5] = Toxicity in ip dosed albino CF1 mouse after 0.25 to 4 hrs by rotorod test; assay type: organism-based; conditions: in vivo
Mus musculus [6] = assay: Anticonvulsant activity against ip dosed albino CF1 mouse after 0.25 to 4 hrs by subcutaneous pentylenetetrazol test; assay type: functional
Mus musculus [7] = assay: Anticonvulsant activity against ip dosed albino CF1 mouse after 1 to 4 hrs by 6 Hz psychomotor seizure test; assay type: functional
Mus musculus [8] = assay: Anticonvulsant activity against ip dosed albino CF1 mouse after 0.25 to 4 hrs by maximal electroshock seizure test; assay type: functional
Rattus norvegicus [9] = organism: Rattus norvegicus; assay: Inhibition of Na+ channel in rat embryonic cortical neurons assessed as frequency-dependent inactivation at 20 uM by whole cell voltage clamp technique relative to control
Rattus norvegicus [10] = organism: Rattus norvegicus; assay: Inhibition of Na+ channel in rat embryonic cortical neurons assessed as fast inactivation at 20 uM by whole cell voltage clamp technique (reference value: -53.9 +/- 1.2 mV)
Method in brief: (§3)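 Embryonic day 19 rat cortical neurons by whole-cell voltage clamp at room temperature, with protocols mostly as for CAD cells. 20 μM compared with 0.1% DMSO. Activation from 15-ms pulses, −70 to +80 mV; conductance G = I/(Vm − Vrev); Boltzmann fits giving V1/2 and k. Mean ± SEM; ANOVA with post-hoc test.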

Rattus norvegicus [11] = organism: Rattus norvegicus; assay: Inhibition of Na+ channel in rat embryonic cortical neurons assessed as steady state activation at 20 uM by whole cell voltage clamp technique relative to control; method in brief: as §3
Rattus norvegicus [12] = organism: Rattus norvegicus; assay: Inhibition of Na+ channel in rat embryonic cortical neurons assessed as slow inactivation at 20 uM by whole cell voltage clamp technique; method in brief: as §3
CAD [13] = assay: Inhibition of Na+ channel in mouse CAD cells assessed as frequency-dependent inactivation at 10 uM by whole cell voltage clamp technique relative to control; assay type: cell-based
Method in brief: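 Frequency (use)-dependent inhibition of Na+ currents in CAD cells by whole-cell voltage clamp at room temperature. Current trend and amplitude at 10 μM compared with control.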

CAD [14] = assay: Inhibition of Na+ channel in mouse CAD cells assessed as fast inactivation by whole cell voltage clamp technique; assay type: cell-based
Method in brief: (§4)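 Steady-state fast inactivation in CAD cells by whole-cell voltage clamp at room temperature. Cells held at −80 mV, given 500-ms prepulses from −120 to −10 mV in 10-mV steps, then a 20-ms step to 0 mV. Curves fitted with a single Boltzmann; V1/2 shift compared with 0.1% DMSO by ANOVA and Dunnett's test. Mean ± SEM.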

CAD [15] = assay: Inhibition of Na+ channel in mouse CAD cells assessed as hyperpolarizing shift at 30 uM by whole cell voltage clamp technique (reference value: -71.6 +/- 0.6 mV); assay type: cell-based; method in brief: as §4
CAD [16] = assay: Inhibition of Na+ channel in mouse CAD cells assessed as hyperpolarizing shift at 1 uM by whole cell voltage clamp technique (reference value: -71.6 +/- 0.6 mV); assay type: cell-based; method in brief: as §4
Rattus norvegicus [17] = organism: Rattus norvegicus; assay: Protective index, ratio of TD50 for albino Sprague-Dawley rat to ED50 for albino Sprague-Dawley rat; assay type: functional
Method in brief: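 Protective index is TD50/ED50, both from orally dosed male Sprague-Dawley rats. TD50 is for behavioral toxicity and ED50 is for maximal electroshock seizure.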

[18] = Inhibition of Na+ channel in mouse CAD cells assessed as slow inactivation by whole cell voltage clamp technique; assay type: cell-based
Method in brief: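 CAD cells (Ham's F12/EMEM, 8% FBS, 37 °C, 5% CO2) by whole-cell voltage clamp at room temperature. Na+ channel slow inactivation measured at −50 mV; IC50 is the concentration at which half of the channels reach a slow-inactivated state.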

Rattus norvegicus [19] = assay: Anticonvulsant activity against po dosed albino Sprague-Dawley rat after 2 hrs by maximal electroshock seizure test; assay type: functional; method in brief: as §2
Rattus norvegicus [20] = assay: Toxicity in ip dosed albino Sprague-Dawley rat assessed as behavioral toxicity after 2 hrs; assay type: organism-based; conditions: in vivo; method in brief: as §1
Rattus norvegicus [21] = assay: Anticonvulsant activity against ip dosed albino Sprague-Dawley rat after 2 hrs by maximal electroshock seizure test; assay type: functional; method in brief: as §2
Mus musculus [22] = assay: Toxicity in ip dosed albino CF1 mouse after 6 hrs by rotorod test; assay type: organism-based; conditions: in vivo
Mus musculus [23] = assay: Anticonvulsant activity against ip dosed albino CF1 mouse after 4 hrs by subcutaneous pentylenetetrazol test; assay type: functional; conditions: albino CF1, 4 h
Mus musculus [24] = assay: Anticonvulsant activity against ip dosed albino CF1 mouse after 1 hr by 6 Hz psychomotor seizure test; assay type: functional
Mus musculus [25] = assay: Anticonvulsant activity against ip dosed albino CF1 mouse after 0.5 hrs by maximal electroshock seizure test; assay type: functional
Mus musculus [26] = assay: Anticonvulsant activity against ip dosed albino CF1 mouse after […] by maximal electroshock seizure test; assay type: functional
Rattus norvegicus [27] = assay: Anticonvulsant activity against po dosed albino Sprague-Dawley rat […] by maximal electroshock seizure test; assay type: functional; method in brief: as §2
Mus musculus [28] = assay: Toxicity in ip dosed albino CF1 mouse after 0.5 to 2 hrs by rotorod test; assay type: organism-based; conditions: in vivo
Mus musculus [29] = assay: Anticonvulsant activity against ip dosed albino CF1 mouse after 0.5 to 2 hrs by 6 Hz psychomotor seizure test; assay type: functional
Rattus norvegicus [30] = assay: Anticonvulsant activity against po dosed albino Sprague-Dawley rat after 5 hrs by maximal electroshock seizure test; assay type: functional
Method in brief: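 Male albino Sprague-Dawley rats given compound orally under the NIH Anticonvulsant Screening Program, then challenged by maximal electroshock.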

Mus musculus [31] = assay: Anticonvulsant activity against ip dosed albino CF1 mouse after 1 hr by maximal electroshock seizure test; assay type: functional
Mus musculus [32] = assay: Anticonvulsant activity against ip dosed albino CF1 mouse after 0.5 to 4 hrs by subcutaneous pentylenetetrazol test; assay type: functional

With Cl.NCc1ccc(-c2ccc(Cl)cc2)cc1 the TD50 [1] was over 30 mg/kg, the ED50 (Rattus norvegicus [2]) was over 30 mg/kg and the TD50 [3] was over 30 mg/kg. The ED50 (Rattus norvegicus [4]) was over 30 mg/kg, the TD50 [5] was over 50 mg/kg and the ED50 (Mus musculus [6]) was over 50 mg/kg. It also gave an ED50 (Mus musculus [7]) of under 100 mg/kg and an ED50 (Mus musculus [8]) of over 50 mg/kg.

For Cl.NCc1ccc(-c2cccc(OC(F)(F)F)c2)cc1, the inhibition (Rattus norvegicus [9]) was “inactive”, the V1/2 (Rattus norvegicus [10]) was -69.6 mV and the inhibition (Rattus norvegicus [11]) was “inactive”. For the same compound, the inhibition (Rattus norvegicus [12]) was “Active”, the inhibition (CAD [13]) was “inactive” and the inhibition (CAD [14]) was “inactive”. For the same compound, the V1/2 (CAD [15]) was 26.5 mV, the V1/2 (CAD [16]) was 11.2 mV and the “Ratio TD50/ED50” value (Rattus norvegicus [17]) was over 57. It also gave an IC50 [18] of 2700 nM, a TD50 [1] of over 500 mg/kg and an ED50 (Rattus norvegicus [19]) of 8.7 mg/kg. For the same compound, the TD50 (Rattus norvegicus [20]) was 72 mg/kg, the ED50 (Rattus norvegicus [21]) was 16 mg/kg and the TD50 (Mus musculus [22]) was 81 mg/kg. The ED50 (Mus musculus [23]) was 81 mg/kg, the ED50 (Mus musculus [24]) was 43 mg/kg and the ED50 (Mus musculus [25]) was 25 mg/kg.

In the case of NCc1ccc(OCc2cccc(F)c2)cc1, the inhibition (CAD [13]) is reported as “Active”, the inhibition (CAD [14]) is reported as “Active” and the IC50 [18] is reported as 2100 nM.

Compound CCCC(CCC)C(=O)O [VALPROIC ACID] has an ED50 (Mus musculus [26]) of 270 mg/kg.

O=C1NC(=O)C(c2ccccc2)(c2ccccc2)N1 [PHENYTOIN] showed an ED50 (Rattus norvegicus [27]) of 30 mg/kg.

Work on COC(=O)c1cccc(-c2ccc(CN)cc2)c1.Cl yielded a TD50 [1] of over 30 mg/kg, an ED50 (Rattus norvegicus [2]) of over 30 mg/kg and a TD50 [3] of over 30 mg/kg. It also gave an ED50 (Rattus norvegicus [4]) of over 30 mg/kg, a TD50 (Mus musculus [28]) of 100 mg/kg and an ED50 (Mus musculus [29]) of over 300 mg/kg. It also gave an ED50 (Mus musculus [25]) of 100 mg/kg.

CCC1(c2ccccc2)C(=O)NC(=O)NC1=O [PHENOBARBITAL] gave an ED50 (Rattus norvegicus [30]) of 9.1 mg/kg and an ED50 (Mus musculus [31]) of 22 mg/kg.

For COc1cccc(-c2ccc(CN)cc2)c1.Cl, the TD50 [1] was over 30 mg/kg, the ED50 (Rattus norvegicus [2]) was over 30 mg/kg and the TD50 [3] was over 30 mg/kg. The ED50 (Rattus norvegicus [4]) was over 30 mg/kg, the TD50 [5] was over 100 mg/kg and the ED50 (Mus musculus [32]) was over 100 mg/kg. The ED50 (Mus musculus [24]) was 100 mg/kg and the ED50 (Mus musculus [26]) was under 100 mg/kg.

Reference: ChEMBL document CHEMBL2401663, “(Biphenyl-4-yl)methylammonium chlorides: potent anticonvulsants that modulate Na+ currents” (J Med Chem, 2013)
